Assay results from ChEMBL document CHEMBL2016515, “Triazoloamides as potent γ-secretase modulators with reduced hERG liability” (Bioorg Med Chem Lett, 2012).

Tests used:
Gamma-secretase [1] = experiment: Inhibition of gamma secretase-mediated amyloid beta40 production in human SH-SY5Y cells overexpressing beta-APP C-terminal SPA4CT by electrochemiluminescent analysis; type: cell-based
Outline: (§1)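 Each compound tested in at least two independent experiments; values reported in μM.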

Gamma-secretase [2] = experiment: Inhibition of gamma secretase-mediated amyloid beta42 production in human SH-SY5Y cells overexpressing beta-APP C-terminal SPA4CT by electrochemiluminescent analysis; type: cell-based; outline: as §1
[3] = Inhibition of gamma-secretase-mediated notch intracellular domain cleavage in HeLa cells by luciferase reporter gene assay; type: cell-based
Outline: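 Split-luciferase complementation: γ-secretase cleavage of NotchΔE frees NICD fused to N-terminal luciferase, which enters the nucleus and binds RBP-Jk fused to C-terminal luciferase. Total luminescence is read after adding luciferin to lysed cells. At least two independent experiments; values in μM.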

[4] = biological target: Voltage-gated inwardly rectifying potassium channel KCNH2 (Homo sapiens, UniProt Q12809)
Sequence of Voltage-gated inwardly rectifying potassium channel KCNH2 (Q12809 whole entry): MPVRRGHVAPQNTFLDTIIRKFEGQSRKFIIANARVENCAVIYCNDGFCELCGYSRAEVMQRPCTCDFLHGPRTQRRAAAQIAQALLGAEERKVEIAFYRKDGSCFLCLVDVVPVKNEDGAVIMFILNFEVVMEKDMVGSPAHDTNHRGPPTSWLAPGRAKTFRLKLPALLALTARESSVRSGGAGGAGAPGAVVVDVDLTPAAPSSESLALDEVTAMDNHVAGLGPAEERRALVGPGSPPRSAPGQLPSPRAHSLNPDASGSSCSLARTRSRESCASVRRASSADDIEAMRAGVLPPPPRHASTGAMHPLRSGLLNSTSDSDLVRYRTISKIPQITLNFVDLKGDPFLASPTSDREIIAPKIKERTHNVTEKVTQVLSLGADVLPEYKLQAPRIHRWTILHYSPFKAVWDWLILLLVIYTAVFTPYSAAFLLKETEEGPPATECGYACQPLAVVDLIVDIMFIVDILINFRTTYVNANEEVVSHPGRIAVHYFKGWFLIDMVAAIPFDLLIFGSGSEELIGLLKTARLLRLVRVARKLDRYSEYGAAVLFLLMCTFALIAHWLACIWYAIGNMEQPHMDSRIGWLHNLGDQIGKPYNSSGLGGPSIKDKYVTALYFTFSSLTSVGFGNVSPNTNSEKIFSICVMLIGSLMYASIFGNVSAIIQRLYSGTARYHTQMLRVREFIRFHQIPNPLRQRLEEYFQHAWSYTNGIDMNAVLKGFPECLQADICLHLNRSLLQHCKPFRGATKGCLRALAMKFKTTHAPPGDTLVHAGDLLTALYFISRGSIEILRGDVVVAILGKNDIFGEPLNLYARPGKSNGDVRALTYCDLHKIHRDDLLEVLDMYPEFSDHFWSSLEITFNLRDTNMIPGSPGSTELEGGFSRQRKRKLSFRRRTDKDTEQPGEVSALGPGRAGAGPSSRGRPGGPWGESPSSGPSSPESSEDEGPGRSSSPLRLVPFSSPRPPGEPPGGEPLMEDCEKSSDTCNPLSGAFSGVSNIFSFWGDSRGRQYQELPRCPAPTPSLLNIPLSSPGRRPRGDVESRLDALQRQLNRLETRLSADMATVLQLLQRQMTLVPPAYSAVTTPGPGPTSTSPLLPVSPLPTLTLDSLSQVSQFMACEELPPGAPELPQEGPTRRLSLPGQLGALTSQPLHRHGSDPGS

Structure (SMILES) | IC50 (Gamma-secretase [1]) | IC50 (Gamma-secretase [2]) | IC50 [3] | IC50 [4]
COc1cc(-c2cn(CC(=O)N(c3ccccc3)c3ccccc3)nn2)ccc1-n1cnc(C)c1 | > 10 µM | 1.63 µM | – | –
COc1cc(-c2cn(CC(=O)Nc3cccc4ccccc34)nn2)ccc1-n1cnc(C)c1 | 4.85 µM | 0.61 µM | 26.7 µM | > 10 µM
COc1cc(-c2cn(CC(=O)Nc3ccc4c(c3)OC(F)(F)O4)nn2)ccc1-n1cnc(C)c1 | 2.07 µM | 0.45 µM | 29.6 µM | –
COc1cc(-c2cn(CC(=O)NC3C4CC5CC(C4)CC3C5)nn2)ccc1-n1cnc(C)c1 (configuration not stated) | > 10 µM | 0.68 µM | > 50 µM | –
COc1cc(-c2cn(CC(=O)N(Cc3ccc(F)cc3)C3C4CC5CC(C4)CC3C5)nn2)ccc1-n1cnc(C)c1 (configuration not stated) | 1.9 µM | 0.24 µM | > 50 µM | 0.25 µM
COc1cc(-c2cn(CC(=O)N(Cc3ccccc3)Cc3ccccc3)nn2)ccc1-n1cnc(C)c1 | 4.42 µM | 0.37 µM | > 50 µM | –
COc1cc(-c2cn(CC(=O)N(Cc3ccccc3)[C@H](C)c3ccccc3)nn2)ccc1-n1cnc(C)c1 | 3.01 µM | 0.23 µM | > 50 µM | –
COc1cc(-c2cn(CC(=O)N([C@H](C)c3ccccc3)[C@H](C)c3ccccc3)nn2)ccc1-n1cnc(C)c1 | 5.17 µM | 0.43 µM | > 50 µM | –
COc1cc(-c2cn(CC(=O)N(C3CCCCC3)C3CCCCC3)nn2)ccc1-n1cnc(C)c1 | > 10 µM | 0.2 µM | 9 µM | –
COc1cc(-c2cn(CC(=O)N3CCC(c4nc5ccccc5o4)CC3)nn2)ccc1-n1cnc(C)c1 | > 10 µM | 0.94 µM | > 50 µM | 10.3 µM
COc1cc(-c2cn(CC(=O)N(CC(F)(F)F)c3ccc4c(c3)CCC4)nn2)ccc1-n1cnc(C)c1 | 1.25 µM | 0.18 µM | 24.6 µM | –
COc1cc(-c2cn(CC(=O)N(CC(F)(F)F)c3ccc4c(c3)OC(F)(F)O4)nn2)ccc1-n1cnc(C)c1 | 1.18 µM | 0.16 µM | 38.2 µM | –
COc1cc(-c2cn(CC(=O)N(CC(F)(F)F)c3ccc4ccccc4c3)nn2)ccc1-n1cnc(C)c1 | 0.66 µM | 0.08 µM | 48.5 µM | –
COc1cc(-c2cn(CC(=O)N(CC(F)(F)F)c3cccc4ccccc34)nn2)ccc1-n1cnc(C)c1 | 0.41 µM | 0.09 µM | 45.1 µM | –
COc1cc(-c2cn(C3CC[C@H]4CCCC[C@@H]4NC3=O)nn2)ccc1-n1cnc(C)c1 (mixture of isomers) | 3.86 µM | 0.62 µM | > 50 µM | –
COc1cc(-c2cn(C3C(=O)NC4CCC3C4)nn2)ccc1-n1cnc(C)c1 (racemic) | 9.87 µM | 1.09 µM | > 50 µM | –
COc1cc(-c2cn(C3CC(C4CCCCC4)CCNC3=O)nn2)ccc1-n1cnc(C)c1 (racemic) | 0.66 µM | 0.16 µM | 17 µM | 3.68 µM

More lines, main results first:

IC50 (Gamma-secretase [1]) | IC50 (Gamma-secretase [2]) | IC50 [3] | Structure (SMILES) | IC50 [4]
8.71 µM | 0.62 µM | – | COc1cc(-c2cn(CC(=O)N(c3ccccc3)C3CCCCC3)nn2)ccc1-n1cnc(C)c1 | –
2.43 µM | 0.27 µM | > 40 µM | COc1cc(-c2cn(CC(=O)N(Cc3ccccc3)CC(F)(F)F)nn2)ccc1-n1cnc(C)c1 | –
1.33 µM | 0.24 µM | > 50 µM | COc1cc(-c2cn([C@H]3C[C@@H](C(C)(C)C)CCN(CC45CC6CC(CC(C6)C4)C5)C3=O)nn2)ccc1-n1cnc(C)c1 | –
0.84 µM | 0.13 µM | 20 µM | COc1cc(-c2cn([C@H]3C[C@@H](C(C)(C)C)CCN(CC(C)(C)C)C3=O)nn2)ccc1-n1cnc(C)c1 | –
0.42 µM | 0.08 µM | 40.1 µM | COc1cc(-c2cn([C@H]3C[C@@H](C(C)(C)C)CCN(Cc4ccccc4)C3=O)nn2)ccc1-n1cnc(C)c1 | –
0.51 µM | 0.08 µM | 11.1 µM | COc1cc(-c2cn([C@H]3CC[C@H](c4ccccc4)CN(Cc4ccccc4)C3=O)nn2)ccc1-n1cnc(C)c1 | –
0.42 µM | 0.08 µM | 40.8 µM | COc1cc(-c2cn([C@H]3C[C@@H](C(F)(F)F)CCN(Cc4ccccc4)C3=O)nn2)ccc1-n1cnc(C)c1 | –
0.44 µM | 0.07 µM | 10.2 µM | COc1cc(-c2cn([C@H]3C[C@@H]([Si](C)(C)C)CCN(Cc4ccccc4)C3=O)nn2)ccc1-n1cnc(C)c1 | –
0.21 µM | 0.02 µM | > 50 µM | COc1cc(-c2cn([C@H]3C[C@@H](C(F)(F)F)CCN(CC(F)(F)F)C3=O)nn2)ccc1-n1cnc(C)c1 | –
1.91 µM | 0.29 µM | > 50 µM | COc1cc(-c2cn([C@H]3C[C@@H](C(F)(F)F)CN(CC(F)(F)F)C3=O)nn2)ccc1-n1cnc(C)c1 | –
2.21 µM | 0.3 µM | > 50 µM | COc1cc(-c2cn([C@H]3CCCCN(CC(F)(F)F)C3=O)nn2)ccc1-n1cnc(C)c1 | –
0.15 µM | 0.02 µM | > 50 µM | COc1cc(-c2cn([C@H]3C[C@@H](c4ccccc4)CCN(CC(F)(F)F)C3=O)nn2)ccc1-n1cnc(C)c1 | –
0.17 µM | 0.009 µM | 24.3 µM | COc1cc(-c2cn([C@H]3C[C@@H](C(C)(C)C)CCN(CC(F)(F)F)C3=O)nn2)ccc1-n1cnc(C)c1 | –
5.12 µM | 0.48 µM | > 50 µM | COc1cc(-c2cn(C3CCCC(C(C)(C)C)NC3=O)nn2)ccc1-n1cnc(C)c1 (racemic) | –
> 10 µM | 4.42 µM | > 50 µM | COc1cc(-c2cn(C3CCCCNC3=O)nn2)ccc1-n1cnc(C)c1 (racemic) | –
9.1 µM | 1.27 µM | > 50 µM | COc1cc(-c2cn(C3CC(C(F)(F)F)CCNC3=O)nn2)ccc1-n1cnc(C)c1 (racemic) | –
6.16 µM | 1.11 µM | > 50 µM | COc1cc(-c2cn(C3CC(C(F)(F)F)CNC3=O)nn2)ccc1-n1cnc(C)c1 (racemic) | > 30 µM
7.42 µM | 1.31 µM | > 50 µM | COc1cc(-c2cn(C3CC(C)(C)CCNC3=O)nn2)ccc1-n1cnc(C)c1 (racemic) | 20.8 µM
1.23 µM | 0.33 µM | 45.3 µM | COc1cc(-c2cn(C3CC([Si](C)(C)C)CCNC3=O)nn2)ccc1-n1cnc(C)c1 (racemic) | –
